For orientation: inhibition means the relative decrease from the control value, in per cent. As a reminder, the IC50 is the midpoint of a concentration-inhibition curve.

Here are results for two compounds from ChEMBL document CHEMBL4706565, “Anti-glioma effects of 2-aminothiophene-3-carboxamide derivatives, ANO1 channel blockers” (Eur J Med Chem, 2020).

Active and inactive are the calls of the source. The rule behind the calls is not given here.

Test [1] has as its target T1, Anoctamin-1 (Mus musculus) (UniProt Q8BHY3).
T1 sequence (whole entry): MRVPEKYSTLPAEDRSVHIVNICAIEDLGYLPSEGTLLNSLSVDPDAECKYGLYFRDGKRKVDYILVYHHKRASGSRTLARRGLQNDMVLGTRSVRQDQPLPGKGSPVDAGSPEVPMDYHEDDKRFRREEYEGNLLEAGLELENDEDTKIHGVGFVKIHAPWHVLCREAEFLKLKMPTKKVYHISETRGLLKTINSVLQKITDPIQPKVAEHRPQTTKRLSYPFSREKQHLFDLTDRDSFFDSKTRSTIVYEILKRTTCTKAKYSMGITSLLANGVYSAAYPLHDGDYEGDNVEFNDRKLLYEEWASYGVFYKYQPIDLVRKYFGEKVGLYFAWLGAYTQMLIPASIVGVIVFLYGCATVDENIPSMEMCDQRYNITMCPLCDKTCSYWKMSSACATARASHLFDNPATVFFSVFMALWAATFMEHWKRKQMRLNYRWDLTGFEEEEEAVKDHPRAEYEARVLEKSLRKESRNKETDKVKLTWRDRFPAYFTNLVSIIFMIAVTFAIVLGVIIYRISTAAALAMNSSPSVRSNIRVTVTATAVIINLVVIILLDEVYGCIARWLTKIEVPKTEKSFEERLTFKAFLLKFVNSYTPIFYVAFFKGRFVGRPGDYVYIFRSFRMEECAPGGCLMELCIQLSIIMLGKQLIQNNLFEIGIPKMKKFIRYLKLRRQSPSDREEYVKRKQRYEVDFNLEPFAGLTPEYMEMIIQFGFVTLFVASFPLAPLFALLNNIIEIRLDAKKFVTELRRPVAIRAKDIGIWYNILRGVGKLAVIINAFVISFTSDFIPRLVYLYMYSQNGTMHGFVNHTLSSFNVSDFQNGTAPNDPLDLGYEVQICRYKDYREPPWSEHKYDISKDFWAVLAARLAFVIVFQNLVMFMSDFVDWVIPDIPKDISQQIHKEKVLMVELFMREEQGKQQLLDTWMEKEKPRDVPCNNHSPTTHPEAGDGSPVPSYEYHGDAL
Briefly: (§1) Inhibition of GFP-fused mouse ANO1 channel expressed in HEK293A cells assessed as inhibition of ATP-induced channel current amplitude at membrane potential of +80 mV by patch clamp electrophysiology assay. The test is classed as cell-based. The following applies: HEK293-A. In outline: (§2)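 Whole-cell recording at room temperature in HEK293A cells transfected with GFP-mANO1, GFP-mANO2 or GFP-mTTYH1. 1 s ramps from +80 to -80 mV, holding potential -10 mV. For ANO1/ANO2: pipette CsCl 146 mM with Ca-EGTA-NMDG, pH 7.3; bath NaCl-based, pH 7.3. For TTYH1: Tris-aspartate pipette (pH 7.2) and Tris-HCl bath (pH 7.4), with […] and BaCl2 added to block K+ channels, and hypotonic (220 mOsm/kg) bath. Washout recordings assessed reversibility.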

The next test has as its target T2, Anoctamin-1 (Mus musculus, UniProt Q8BHY3).
T2 sequence (Q8BHY3 whole entry): T1 sequence (whole entry)
The test is described as §1. The test is classed as cell-based, HEK293-A. In outline:
as §2

Test [2] has as its system U-251. Briefly: Inhibition of anchorage-independent colony formation in human U251 cells at 10 uM incubated for 14 days by crystal violet staining based soft agar colony formation assay. Type of test: functional, cell-based. The following applies: time 14.0 day. In outline:
(§3)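 Soft agar assay: 2.0×10^3 U251 cells in complete medium with 0.3% agar over a 0.6% bottom agar layer. Treated with compounds at 1-100 μM for 14 days, 37 °C, 5% CO2. Colonies stained with crystal violet for 24 h, whole wells photographed and colonies counted against DMSO control; n = 3.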

The subject of test [3] is U-251. As to the kind of experiment: Inhibition of anchorage-independent colony formation in human U251 cells at 100 uM incubated for 14 days by crystal violet staining based soft agar colony formation assay. The test is classed as functional. The following applies: U-251, 336 h, time 14 day. In outline:
as §3

Test [4] has as its system U-251. As to the kind of experiment: Inhibition of cell migration in human U251 cells at 10 uM incubated for 18 hrs by wound healing assay. The test is classed as functional. In outline:
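U251 monolayer, 2.0×10^5 cells/well, plated overnight, then scratched and washed with PBS. Wound area imaged before and after incubation; migration ratio taken from migrated area. One-way ANOVA.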

The subject of test [5] is U-251. As to the kind of experiment: Upregulation of E-cadherin protein expression in human U251 cells incubated for 18 hrs by Western blot analysis. Type of test: functional, cell-based. The following applies: dose 1-10 µM. In outline:
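U251 cells (5×10^5) treated with compounds for 18 h, lysed in NP40 buffer with protease inhibitors. 25 μg lysate run on SDS-PAGE and blotted for E-cadherin, β-actin as loading control. Primary antibodies at 1:1000 (actin 1:10000). Bands quantified by densitometry; one-way ANOVA.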
(Immunoblotting shows a protein as a band on a membrane.)

For test [6], the system named is U-251. Briefly: Inhibition of anchorage-independent colony formation in human U251 cells incubated for 14 days by crystal violet staining based soft agar colony formation assay. The note with it: dose 30-100 µM, time 14.0 day. The test is classed as functional, cell-based. The procedure, abridged: as §3
The target of test [7] is T3, Anoctamin-1 (Homo sapiens) (UniProt Q5XXA6).
T3 sequence (whole entry): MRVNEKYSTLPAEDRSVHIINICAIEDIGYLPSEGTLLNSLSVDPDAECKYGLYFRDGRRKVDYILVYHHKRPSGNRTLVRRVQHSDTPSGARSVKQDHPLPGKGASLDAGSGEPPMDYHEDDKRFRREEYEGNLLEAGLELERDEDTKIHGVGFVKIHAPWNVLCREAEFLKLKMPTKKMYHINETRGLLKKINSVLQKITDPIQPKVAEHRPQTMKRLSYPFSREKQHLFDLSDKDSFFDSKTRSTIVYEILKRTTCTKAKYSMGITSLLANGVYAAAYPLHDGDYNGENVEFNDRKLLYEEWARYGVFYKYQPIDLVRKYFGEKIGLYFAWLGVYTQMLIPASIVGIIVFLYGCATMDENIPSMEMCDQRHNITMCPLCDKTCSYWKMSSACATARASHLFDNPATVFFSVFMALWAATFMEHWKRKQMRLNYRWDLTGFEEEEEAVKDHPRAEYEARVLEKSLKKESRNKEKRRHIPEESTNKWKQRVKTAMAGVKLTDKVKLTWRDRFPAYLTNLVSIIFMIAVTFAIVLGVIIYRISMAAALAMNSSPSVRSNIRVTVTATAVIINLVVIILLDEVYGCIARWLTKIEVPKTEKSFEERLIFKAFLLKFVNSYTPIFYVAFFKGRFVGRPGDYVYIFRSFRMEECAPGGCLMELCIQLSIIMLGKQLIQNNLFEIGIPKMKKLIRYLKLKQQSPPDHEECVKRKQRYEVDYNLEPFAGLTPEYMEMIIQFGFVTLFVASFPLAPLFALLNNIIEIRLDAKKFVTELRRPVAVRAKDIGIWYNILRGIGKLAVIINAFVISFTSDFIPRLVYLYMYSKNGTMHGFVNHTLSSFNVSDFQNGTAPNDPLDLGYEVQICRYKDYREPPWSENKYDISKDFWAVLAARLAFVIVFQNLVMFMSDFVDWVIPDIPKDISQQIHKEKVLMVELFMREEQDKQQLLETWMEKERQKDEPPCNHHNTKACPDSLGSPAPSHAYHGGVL
Briefly: Inhibition of ANO1 in human U251 cells assessed as inhibition of channel current at 10 uM by patch clamp electrophysiology assay. The test is classed as cell-based. The following applies: U-251. In outline:
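Endogenous ANO1 currents recorded by whole-cell patch clamp in U251 cells, room temperature. 1 s ramps from +80 to -80 mV, holding potential -10 mV. CsCl-based pipette with Ca-EGTA-NMDG (pH 7.3) and NaCl-based bath (pH 7.3).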
A general note: Patch clamp records ionic current or voltage across a cell membrane.

Consider `CC(C)(C)C(=O)Nc1sc2c(c1C(N)=O)CCC(C(C)(C)C)C2` (stereo unspecified), for which the inhibition result in test [1] is “Dose-dependent effect”; in the test on U-251 [6], “Dose-dependent effect”; in test [7] it was 40%. Moreover, the IC50 on Anoctamin-1 stood at 2560 nM. Moreover, the inhibition entry in the test with U-251 [2] was “inactive”. Testing at 100 µM in the test with U-251 [3] gave an inhibition of 95.7%. Also, the inhibition at 10 µM with U-251 [4] is 90%. In addition, in the test with U-251 [5], the Activity entry is “Dose-dependent effect”.

With `NC(=O)c1c(NC(=S)NC(=O)c2ccc(Cl)cc2)sc2c1CCC2`, the inhibition entry in test [1] was “Dose-dependent effect”; in the test with U-251 [6] it was “Dose-dependent effect”; in test [7], 60%. Also, on Anoctamin-1, the IC50 stood at 1750 nM. The inhibition result in the test with U-251 [2] was “inactive”. In addition, the inhibition at 100 µM in the test with U-251 [3] was 88%. In addition, the inhibition result in the test on U-251 [4] is “Active”. Moreover, the Activity result with U-251 [5] is “Dose-dependent effect”.
